From ChEMBL document CHEMBL1268966, “Tetrasubstituted naphthalene diimide ligands with selectivity for telomeric G-quadruplexes and cancer cells” (Bioorg Med Chem Lett, 2010)
pIC50: −log10 of the molar value. Active and inactive are the calls of the source. No cut-off for these calls is given here.

Assays:
PANC-1 = assay: Cytotoxicity against human PANC1 cells after 96 hrs by SRB assay; conditions: PANC-1, 96 h
Nucleic Acid [1] = assay: Stabilization of Wt26 G-telomeric quadruplex DNA assessed as inhibition of human POT1 binding to DNA by EMSA assay; assay type: nucleic-acid assay
Outline: (§1)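 In vitro EMSA measuring displacement of hPOT1 or Topo IIIα binding to the telomeric sequence WT26. For Topo IIIα, a duplex DNA substrate was tested in parallel.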

Nucleic Acid [2] = assay: Stabilization of human G4-telomeric quadruplex 23-mer DNA assessed as topology at 1:1 to 1:15 DNA to compound ratio at pH 7.4 after 6 hrs by circular dichroism spectroscopy in presence of 100 mM Na+ ions; assay type: nucleic-acid assay
Outline: (§2)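 Circular dichroism spectra of the human telomeric 23-mer DNA at pH 7.4 with various DNA:ligand ratios.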

Nucleic Acid [3] = assay: Stabilization of human F21T G4-telomeric quadruplex assessed in presence of 300 fold excess duplex DNA by FRET assay; assay type: nucleic-acid assay
Outline: (§3)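 FRET melting temperature assay reporting the shift in quadruplex melting temperature. Competition runs added excess duplex DNA at different ratios, expressed as G-quartet concentration versus duplex nucleotide phosphate concentration.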

MCF7 [4] = assay: Cytotoxicity against human MCF7 cells after 96 hrs by SRB assay; conditions: MCF7, 96 h
Nucleic Acid [5] = assay: Stabilization of human c-kit2 G4 DNA sequence assessed as melting temperature by FRET assay; assay type: nucleic-acid assay
A549 = assay: Cytotoxicity against human A549 cells after 96 hrs by SRB assay; conditions: A549, 96 h
Nucleic Acid [6] = assay: Stabilization of human F21T G4-telomeric quadruplex by FRET assay in presence of duplex to quadruplex DNA ratio of 10:1; assay type: nucleic-acid assay
Outline: as §3

MIA PaCa-2 = assay: Cytotoxicity against human MIAPaCa2 cells after 96 hrs by SRB assay; conditions: MIA PaCa-2, 96 h
[7] = Cytotoxicity against human WI138 cells after 96 hrs by SRB assay
Nucleic Acid [8] = assay: Stabilization of duplex DNA assessed as inhibition of human TOPO 3-alpha binding to duplex DNA by EMSA assay; assay type: nucleic-acid assay
Outline: as §1

Nucleic Acid [9] = assay: Stabilization of Wt26 G-telomeric quadruplex DNA assessed as inhibition of human TOPO 3-alpha binding to DNA by EMSA assay; assay type: nucleic-acid assay
Outline: as §1

Nucleic Acid [10] = assay: Stabilization of human G4-telomeric quadruplex 23-mer DNA assessed as topology at 1:1 to 1:15 DNA to compound ratio at pH 7.4 after 6 hrs by circular dichroism spectroscopy in presence of 100 mM K+ ions; assay type: nucleic-acid assay
Outline: as §2

Nucleic Acid [11] = assay: Stabilization of human F21T G4-telomeric quadruplex assessed as melting temperature by FRET assay; assay type: nucleic-acid assay
Outline: as §3

BXPC-3 = assay: Cytotoxicity against human BxPC3 cells after 96 hrs by SRB assay; conditions: BXPC-3, 96 h
HPAC = assay: Cytotoxicity against human HPAC cells after 96 hrs by SRB assay
Nucleic Acid [12] = assay: Stabilization of human duplex DNA T-loop assessed as melting temperature by FRET assay; assay type: nucleic-acid assay
Nucleic Acid [13] = assay: Stabilization of human c-kit1 G4 DNA sequence assessed as melting temperature by FRET assay; assay type: nucleic-acid assay
MCF7 [14] = assay: Inhibition of human telomerase activity in human MCF7 cells at 50 nM after 1 week by modified TRAP assay; assay type: cell-based
Outline: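 MCF7 cells were exposed to 50 nM ligand for 1 week, then a further week. Telomerase activity was measured by a modified TRAP–LIG assay with denaturing gel separation. Each PCR product ladder's total intensity was scanned and integrated, then normalized to a positive control with untreated telomerase protein only.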

inhibition (Nucleic Acid [1]) | Activity (Nucleic Acid [2]) | Activity (Nucleic Acid [3]) [%] | deltaTm (Nucleic Acid [5]) [K] | Activity (Nucleic Acid [6]) | inhibition (Nucleic Acid [8]) | inhibition (Nucleic Acid [9]) | Activity (Nucleic Acid [10]) | deltaTm (Nucleic Acid [11]) [K] | deltaTm (Nucleic Acid [12]) [K] | deltaTm (Nucleic Acid [13]) [K] | SMILES | pIC50 (PANC-1) | pIC50 (MCF7 [4]) | pIC50 (A549) | pIC50 (MIA PaCa-2) | pIC50 [7] | pIC50 (BXPC-3) | pIC50 (HPAC) | inhibition (MCF7 [14]) [%]
Active | Active | 50 | 15.2 | Active | inactive | Active | Active | 28.3 | 1.3 | 1.8 | CN1CCN(CCCNc2cc3c4c(c(NCCCN5CCN(C)CC5)cc5c4c2C(=O)N(CCCN2CCN(C)CC2)C5=O)C(=O)N(CCCN2CCN(C)CC2)C3=O)CC1 | 6.83 | 6.78 | 6.97 | 6.95 | 5.04 | 5.82 | 6.73 | 50
 | Active | 50 | 16.7 | Active |  |  | Active | 24.7 | 0.1 | 4.9 | CN1CCN(CCCCNc2cc3c4c(c(NCCCCN5CCN(C)CC5)cc5c4c2C(=O)N(CCCCN2CCN(C)CC2)C5=O)C(=O)N(CCCCN2CCN(C)CC2)C3=O)CC1 | 6.97 | 7.00 | 7.16 | 7.14 | 5.26 | 5.99 | 6.93 | 
Active | Active | 50 | 7.7 | Active | inactive | Active | Active | 23.8 | 0.2 | 1.5 | CN1CCN(CCCCCNc2cc3c4c(c(NCCCCCN5CCN(C)CC5)cc5c4c2C(=O)N(CCCCCN2CCN(C)CC2)C5=O)C(=O)N(CCCCCN2CCN(C)CC2)C3=O)CC1 | 6.71 | 6.71 | 6.59 | 6.92 | 5.07 | 6.12 | 6.69 | 
